Experimental findings from ChEMBL document CHEMBL1255494, “In vivo comparison of the pharmacodynamic targets for echinocandin drugs against Candida species” (Antimicrob Agents Chemother, 2010) are described below.

The test system of data set [1] is Mus musculus. The data set can be described thus: Protein binding in Candida albicans infected neutropenic ICR Swiss mouse at 80 mg/kg, ip. The data set is classed as ADME, organism-based. Details: dose 80 mg/kg, route intraperitoneal. The conditions noted are these: in vivo.
The nature of data set [2]: Ratio of fAUC (0 to 24 hrs) in Candida parapsilosis infected neutropenic ICR Swiss mouse to MIC for Candida parapsilosis at 1 log kill dose after 24 hrs. The data set is classed as functional.
Data set [3] in a line: Ratio of AUC (0 to 24 hrs) in Candida glabrata infected neutropenic ICR Swiss mouse to MIC for Candida glabrata at 1 log kill dose after 24 hrs. The format is functional. In a few lines: (§1)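 Neutropenic mice were infected iv and treated 2 h later. Four to six ip dose levels (0.078–160 mg/kg) were given every 24 h for 4 days, 3 mice per regimen. Kidney CFU were counted at 96 h. A sigmoid dose-effect model gave the static and 1-log-kill doses relative to burden at therapy start.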

The test system of data set [4] is Candida parapsilosis. The data set can be described thus: Antifungal activity against Candida parapsilosis 20511.092 after 24 hrs. The conditions noted are these: Lodderomyces parapsilosis, 20511.092, 24 h. The format is functional. A digest of the protocol:
(§2)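 MICs by CLSI M27-A3 broth dilution in RPMI 1640, inoculum 0.5 × 10³ to 2.5 × 10³ cells/ml, 35°C. Read visually at 24 h as the lowest concentration giving ≥50% growth reduction versus control. Run on three occasions in duplicate and reported as the mean. C. krusei ATCC 6258 and C. parapsilosis ATCC 22019 served as QC strains.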

Data set [5] in a line: AUC (0 to 24 hrs) in Candida albicans infected neutropenic ICR Swiss mouse at 80 mg/kg, ip. Details: time < 24 hr, dose 80 mg/kg, route intraperitoneal. The data set is classed as ADME, organism-based. To be noted: plasma. A digest of the protocol:
(§3)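 Neutropenic female ICR Swiss mice (cyclophosphamide sc at 150 mg/kg on day −4, 100 mg/kg on day −1 and day +2) infected iv via tail vein with Candida; single ip doses of 5, 20 or 80 mg/kg. Serum drawn from 3 mice per time point at eight time points and assayed by microbiologic assay (C. albicans K1) or […]. Noncompartmental analysis; AUC by trapezoidal rule.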

For data set [6], the system named is Candida albicans. In words: Antifungal activity against Candida albicans 98-234 after 24 hrs. The format is functional. The conditions noted are these: 98-234, 24 h. In a few lines:
as §2

The test system of data set [7] is Candida parapsilosis. The data set can be described thus: Antifungal activity against Candida parapsilosis 20477.078 after 24 hrs. The format is functional. The conditions noted are these: Lodderomyces parapsilosis, 20477.078, 24 h. A digest of the protocol:
as §2

Data set [8] has as its system Mus musculus. The data set can be described thus: Cmax in Candida albicans infected neutropenic ICR Swiss mouse at 80 mg/kg, ip. To be noted: in vivo. The format is ADME, organism-based. Details: dose 80 mg/kg, route intraperitoneal. A digest of the protocol:
as §3

The test system of data set [9] is Candida albicans. The data set can be described thus: Antifungal activity against Candida albicans infected in ICR Swiss mouse assessed as log reduction in bacterial count […]. The format is functional. In a few lines:
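Female ICR Swiss mice, neutropenic via cyclophosphamide s.c. (150 mg/kg day −4, 100 mg/kg day −1 and day +2), infected by tail-vein injection of clinical isolates 2 h before therapy. Intraperitoneal dosing every 24 h for 4 days, 4–6 dose levels from 0.078 to 160 mg/kg, 3 mice per regimen. Kidney CFU counted at 96 h. Sigmoid dose-effect fit gives static dose and 1 log kill dose relative to burden at start of therapy.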

Data set [10] in a line: Ratio of AUC (0 to 24 hrs) in Candida parapsilosis infected neutropenic ICR Swiss mouse to MIC for Candida parapsilosis at static dose after 24 hrs. The format is functional. In a few lines:
as §1

In data set [11] the test system is Candida parapsilosis. In words: Antifungal activity against Candida parapsilosis 20557.012 after 24 hrs. The data set is classed as functional. To be noted: Lodderomyces parapsilosis, 20557.012, 24 h. A digest of the protocol: as §2
In data set [12] the test system is Nakaseomyces glabratus. In words: Antifungal activity against Candida glabrata 5592 after 24 hrs. The format is functional. The conditions noted are these: Nakaseomyces glabratus, 5592, 24 h. In a few lines:
(§4)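 Broth microdilution per CLSI M27-A3 in RPMI 1640; inoculum 0.5 × 10³ to 2.5 × 10³ cells/ml, 35°C. […] Three separate occasions in duplicate, mean reported; C. krusei ATCC 6258 and C. parapsilosis ATCC 22019 as daily QC.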

Data set [13] is described as follows: Ratio of fAUC (0 to 24 hrs) in Candida albicans infected neutropenic ICR Swiss mouse to MIC for Candida albicans at static dose after 24 hrs. The data set is classed as functional.
Data set [14] deals with Candida parapsilosis. In words: Antifungal activity against Candida parapsilosis 20423.078 after 24 hrs. The format is functional. To be noted: Lodderomyces parapsilosis, 20423.078, 24 h. A digest of the protocol:
as §2

For data set [15], the system named is Nakaseomyces glabratus. In words: Antifungal activity against Candida glabrata 33609 after 24 hrs. The data set is classed as functional. To be noted: Nakaseomyces glabratus, 33609, 24 h. In a few lines:
as §4

The test system of data set [16] is Mus musculus. The data set can be described thus: Cmax in Candida albicans infected neutropenic ICR Swiss mouse at 5 mg/kg, ip. The format is ADME, organism-based. Details: dose 5 mg/kg, route intraperitoneal. To be noted: in vivo. A digest of the protocol: as §3
In data set [17] the test system is Mus musculus. The data set can be described thus: Cmax in Candida albicans infected neutropenic ICR Swiss mouse at 20 mg/kg, ip. The format is ADME, organism-based. Details: dose 20 mg/kg, route intraperitoneal. To be noted: in vivo. In a few lines: as §3
Data set [18] has as its system Candida parapsilosis. In words: Antifungal activity against Candida parapsilosis 20519.069 after 24 hrs. The format is functional. The conditions noted are these: Lodderomyces parapsilosis, 20519.069, 24 h. In a few lines:
as §2

Data set [19] deals with Candida parapsilosis. In words: Antifungal activity against Candida parapsilosis 20423.072 after 24 hrs. The format is functional. To be noted: Lodderomyces parapsilosis, 20423.072, 24 h. A digest of the protocol:
as §2

Data set [20] is described as follows: AUC (0 to 24 hrs) in Candida albicans infected neutropenic ICR Swiss mouse at 20 mg/kg, ip. The data set is classed as ADME, organism-based. Details: time < 24 hr, dose 20 mg/kg, route intraperitoneal. To be noted: plasma. A digest of the protocol: as §3

In brackets after ≈: the same amount, converted by molar mass. *1 amine or outer side, *2 acyl side, *3 side chain or, on linkers, in order; H or OH if unused. Where a SMILES comes first, the peptide text is derived from it. Bridges are numbered along the chain shown (N, C = ends). [ ]: non-standard residue; d: D form. The star is where a group is joined. hTyr(3S-OH,4S-OH,3'-OSO3H) = N[C@H](C(=O)O)[C@H](O)[C@@H](O)c1ccc(O)c(OS(=O)(=O)O)c1; pTerphenylCO(4''-OnC5H11) = CCCCCOc1ccc(-c2ccc(-c3ccc(C(=O)*)cc3)cc2)cc1; Orn(4R-OH,5R-OH) = O=C([C@H](C[C@@H](O)[C@@H](O)N[*:3])N[*:1])[*:2]; hTyr(3S-OH,4S-OH) = N[C@H](C(=O)O)[C@H](O)[C@@H](O)c1ccc(O)cc1; Pro(3S-OH,4S-Me) = C[C@H]1CN[C@H](C(=O)O)[C@H]1O; X1 = CCCCCOc1ccc(-c2cc(-c3ccc(C(=O)*)cc3)no2)cc1; Gln(3R-OH) = NC(=O)C[C@@H](O)[C@H](N)C(=O)O; Hyp = O=C(O)[C@@H]1C[C@@H](O)CN1

As to `CCCCCOc1ccc(-c2ccc(-c3ccc(C(=O)N[C@H]4C[C@@H](O)[C@@H](O)NC(=O)[C@@H]5[C@@H](O)[C@@H](C)CN5C(=O)[C@H]([C@@H](C)O)NC(=O)[C@H]([C@H](O)[C@@H](O)c5ccc(O)cc5)NC(=O)[C@@H]5C[C@@H](O)CN5C(=O)[C@H]([C@@H](C)O)NC4=O)cc3)cc2)cc1` [ANIDULAFUNGIN] ({pTerphenylCO(4''-OnC5H11)}-[Orn(4R-OH,5R-OH)]T[Hyp][hTyr(3S-OH,4S-OH)]T[Pro(3S-OH,4S-Me)]; lactam 1-C), the Activity in the data set with Mus musculus [1] came out at 99%; in the data set on Candida albicans [9] it was 4.25 mg/kg. The Ratio in data set [2] stood at 22; in data set [3], 3188; in [10] it was 1154; in data set [13], 27.8. Besides, the MIC in the data set with Candida parapsilosis [4] worked out at 1 mg/L (≈ 0.877 µM); against Candida albicans [6], 0.015 mg/L (≈ 0.0132 µM); with Candida parapsilosis [7] it was 2 mg/L (≈ 1.75 µM); in the data set on Candida parapsilosis [11], 0.5 mg/L (≈ 0.438 µM); against Nakaseomyces glabratus [12], 0.06 mg/L (≈ 0.0526 µM); against Candida parapsilosis [14], 1 mg/L (≈ 0.877 µM). The MIC amounted to 0.03 mg/L (≈ 0.0263 µM) with Nakaseomyces glabratus [15], 4 mg/L (≈ 3.51 µM) in the data set on Candida parapsilosis [18] and 1 mg/L (≈ 0.877 µM) in the data set with Candida parapsilosis [19]. For the same compound, the AUC(0-t) at 24 h in [5] was determined as 1980 µg·h/mL; in data set [20], 382 µg·h/mL. The Cmax with Mus musculus [8] worked out at 60 µg/mL; in the data set with Mus musculus [16], 4.3 µg/mL; with Mus musculus [17] it was 24 µg/mL.

Take `CCCCCOc1ccc(-c2cc(-c3ccc(C(=O)N[C@H]4C[C@@H](O)[C@@H](O)NC(=O)[C@@H]5[C@@H](O)[C@@H](C)CN5C(=O)[C@H]([C@H](O)CC(N)=O)NC(=O)[C@H]([C@H](O)[C@@H](O)c5ccc(O)c(OS(=O)(=O)O)c5)NC(=O)[C@@H]5C[C@@H](O)CN5C(=O)[C@H]([C@@H](C)O)NC4=O)cc3)no2)cc1` [MICAFUNGIN] (X1-[Orn(4R-OH,5R-OH)]T[Hyp][hTyr(3S-OH,4S-OH,3'-OSO3H)][Gln(3R-OH)][Pro(3S-OH,4S-Me)]; lactam 1-C): the Activity stood at 99.75% with Mus musculus [1] and 5.63 mg/kg in the data set on Candida albicans [9]. Besides, the Ratio in [2] came to 7.73; in data set [3], 3778; in data set [10], 1981; in data set [13], 12.7. Besides, the MIC against Candida parapsilosis [4] is 0.25 mg/L (≈ 0.197 µM); against Candida parapsilosis [7], 0.5 mg/L (≈ 0.394 µM); in the data set on Candida parapsilosis [11], 0.25 mg/L (≈ 0.197 µM); in the data set with Nakaseomyces glabratus [12], 0.016 mg/L (≈ 0.0126 µM); against Candida parapsilosis [14], 0.5 mg/L (≈ 0.394 µM); against Nakaseomyces glabratus [15], 0.016 mg/L (≈ 0.0126 µM). Also, the MIC worked out at 1 mg/L (≈ 0.787 µM) against Candida parapsilosis [18] and 0.25 mg/L (≈ 0.197 µM) in the data set with Candida parapsilosis [19]. Besides, the AUC(0-t) at 24 h is 1400 µg·h/mL in data set [5] and 520 µg·h/mL in [20].
